Results on one molecule are retold here after ChEMBL document CHEMBL3745678, “Novel β-Carboline/Hydroxamic Acid Hybrids Targeting Both Histone Deacetylase and DNA Display High Anticancer Activity via Regulation of the p53 Signaling Pathway” (J Med Chem, 2015).

For orientation: LD50 means the dose at which mortality reaches 50%. Read a high LD50 as a less toxic substance. As usually defined, the IC50 is the midpoint of a concentration-inhibition curve.

Data set [1] deals with Cellular tumor antigen p53 (Homo sapiens) (UniProt P04637). The data set can be described thus: Activation of p53 in human HCT116 cells assessed as p53 phosphorylation at ser15 residue at 0.1 to 5 uM after 12 hrs by western blot analysis. The data set is classed as cell-based. The settings on record: HCT-116. The method in brief:
(§1)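 HCT116 cells exposed 12 h to compound or vehicle, then lysed on ice in PBS with 1% NP-40, 0.5% deoxycholate, 0.1% SDS and protease inhibitors. Up to 50 µg protein run on SDS-PAGE and immunoblotted for phospho-p53 (Ser15), p53 and p21. Bands quantified by densitometry against β-actin; mean ± SD of three experiments.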
In general terms: A western blot detects proteins with antibodies after separation by electrophoresis.

Data set [2] has the same target. Briefly: Induction of p53 activation in human HCT116 cells assessed as upregulation of p21 expression at 0.1 to 5 uM after 12 hrs by western blot analysis. Type of data set: cell-based. As to conditions: HCT-116. The method in brief:
as §1

Data set [3] can be described thus: Acute toxicity in ICR mouse assessed as survival rate at 240 mg/kg, ip measured on day 14. Type of data set: organism-based. The settings on record: in vivo. The method in brief: (§2)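 Female ICR mice, single intraperitoneal injection at 585.9, 468.8, […], 300 or 240 mg/kg, or vehicle control, n = 10 per group. Deaths counted at 1 h, 4 h, daily on days 1-4 and over days 5-14. Eating, drinking, body weight and activity observed for 14 days, with survival (%) taken on day 14. LD50 calculated from mortality.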

Data set [4] relates to Mus musculus. Briefly: Acute toxicity in ICR mouse assessed as abnormality in eating at 240 mg/kg, ip measured for 14 days. The data set is classed as organism-based. The settings on record: in vivo, 336 h. The method in brief:
as §2

A short description of data set [5]: Acute toxicity in ip dosed ICR mouse measured for 14 days. The settings on record: in vivo. Type of data set: organism-based. In a few lines:
as §2

In data set [6] the test system is Mus musculus. Briefly: Acute toxicity in ICR mouse assessed as death at 240 to 585.9 mg/kg, ip measured after 1 hr. Type of data set: organism-based. The settings on record: in vivo. In a few lines:
as §2

Data set [7] has as its system Mus musculus. The data set can be described thus: Acute toxicity in ICR mouse assessed as death at 240 to 585.9 mg/kg, ip measured after 4 hrs. The data set is classed as organism-based. The settings on record: in vivo. In a few lines: as §2
For data set [8], the system named is Mus musculus. The data set can be described thus: Acute toxicity in ICR mouse assessed as death at 240 to 375 mg/kg, ip measured after 2 days. Type of data set: organism-based. As to conditions: in vivo, 48 h. The method in brief:
as §2

In data set [9] the test system is Mus musculus. The data set can be described thus: Acute toxicity in ICR mouse assessed as death at 468.8 mg/kg, ip measured after 5 to 14 days. Type of data set: organism-based. The settings on record: in vivo. The method in brief:
as §2

The test system of data set [10] is Mus musculus. Briefly: Acute toxicity in ICR mouse assessed as death at 240 mg/kg, ip measured after 4 days. Type of data set: organism-based. As to conditions: in vivo, 96 h. In a few lines:
as §2

Another data set deals with Histone deacetylase. Briefly: Inhibition of HDAC in human HeLa cell nuclear extract using Boc-Lys (Ac)-AMC as substrate after 60 mins by fluorometric analysis. The data set is classed as cell-based.
In another data set the test system is LoVo. The data set can be described thus: Antiproliferative activity against human LoVo cells assessed as cell viability after 48 hrs by MTT assay. The data set is classed as functional, cell-based.
The subject of data set [11] is HCT-116. The data set can be described thus: Antiproliferative activity against human HCT116 cells assessed as cell death at 5 uM after 48 hrs by MTT assay. The data set is classed as functional, cell-based. The method in brief: (§3)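 HCT116 and rat IEC-18 cells incubated 48 h over a 0–5 µM range. Viability measured by MTT and expressed as % of control. GI50 taken from the inhibition curves; three independent experiments.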
For orientation: Tetrazolium assays rely on reduction of a dye to a coloured formazan, in cell work by metabolically active cells.

The nature of data set [12]: Cytotoxicity against rat IEC-18 cells assessed as survival at 5 uM after 48 hrs by MTT assay. Type of data set: cell-based. The settings on record: iec-18, 48 h. The method in brief:
as §3

Data set [13] deals with HCT-116. Briefly: Induction of apoptosis in human HCT116 cells at 0.1 uM after 48 hrs by annexin V-FITC/propidium iodide staining-based flow cytometric analysis. Type of data set: functional. In a few lines: (§4)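 HCT116 cells cultured overnight, then exposed in triplicate for 48 h to 0.1, 1.0 or 5.0 µM, SAHA 5.0 µM or vehicle. Stained with FITC-Annexin V/PI for 15 min at room temperature.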

In data set [14] the test system is HCT-116. The data set can be described thus: Induction of apoptosis in human HCT116 cells at 5 uM after 48 hrs by annexin V-FITC/propidium iodide staining-based flow cytometric analysis. Type of data set: functional. The method in brief:
as §4
Background: In flow cytometry, cells or beads pass a laser one at a time.

Data set [15] in a line: Downregulation of Bcl2 expression in human HCT116 cells after 48 hrs by western blot analysis. The data set is classed as functional, cell-based. As to conditions: HCT-116. In a few lines: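 HCT116 cells treated 48 h with or without compound. Western blots probed for Bax, Bcl-2, cleaved caspase-3 and PARP. Band intensities relative to β-actin by densitometry; means ± SD from three separate experiments.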

The next data set addresses Histone deacetylase 1 (Homo sapiens, UniProt Q13547). Briefly: Inhibition of recombinant human HDAC1 using Boc-Lys (Ac)-AMC as substrate after 60 mins by fluorometric analysis.
Data set [16] deals with T1, Protein deacetylase HDAC6 (Homo sapiens, UniProt Q9UBN7).
T1 sequence (Q9UBN7 whole entry): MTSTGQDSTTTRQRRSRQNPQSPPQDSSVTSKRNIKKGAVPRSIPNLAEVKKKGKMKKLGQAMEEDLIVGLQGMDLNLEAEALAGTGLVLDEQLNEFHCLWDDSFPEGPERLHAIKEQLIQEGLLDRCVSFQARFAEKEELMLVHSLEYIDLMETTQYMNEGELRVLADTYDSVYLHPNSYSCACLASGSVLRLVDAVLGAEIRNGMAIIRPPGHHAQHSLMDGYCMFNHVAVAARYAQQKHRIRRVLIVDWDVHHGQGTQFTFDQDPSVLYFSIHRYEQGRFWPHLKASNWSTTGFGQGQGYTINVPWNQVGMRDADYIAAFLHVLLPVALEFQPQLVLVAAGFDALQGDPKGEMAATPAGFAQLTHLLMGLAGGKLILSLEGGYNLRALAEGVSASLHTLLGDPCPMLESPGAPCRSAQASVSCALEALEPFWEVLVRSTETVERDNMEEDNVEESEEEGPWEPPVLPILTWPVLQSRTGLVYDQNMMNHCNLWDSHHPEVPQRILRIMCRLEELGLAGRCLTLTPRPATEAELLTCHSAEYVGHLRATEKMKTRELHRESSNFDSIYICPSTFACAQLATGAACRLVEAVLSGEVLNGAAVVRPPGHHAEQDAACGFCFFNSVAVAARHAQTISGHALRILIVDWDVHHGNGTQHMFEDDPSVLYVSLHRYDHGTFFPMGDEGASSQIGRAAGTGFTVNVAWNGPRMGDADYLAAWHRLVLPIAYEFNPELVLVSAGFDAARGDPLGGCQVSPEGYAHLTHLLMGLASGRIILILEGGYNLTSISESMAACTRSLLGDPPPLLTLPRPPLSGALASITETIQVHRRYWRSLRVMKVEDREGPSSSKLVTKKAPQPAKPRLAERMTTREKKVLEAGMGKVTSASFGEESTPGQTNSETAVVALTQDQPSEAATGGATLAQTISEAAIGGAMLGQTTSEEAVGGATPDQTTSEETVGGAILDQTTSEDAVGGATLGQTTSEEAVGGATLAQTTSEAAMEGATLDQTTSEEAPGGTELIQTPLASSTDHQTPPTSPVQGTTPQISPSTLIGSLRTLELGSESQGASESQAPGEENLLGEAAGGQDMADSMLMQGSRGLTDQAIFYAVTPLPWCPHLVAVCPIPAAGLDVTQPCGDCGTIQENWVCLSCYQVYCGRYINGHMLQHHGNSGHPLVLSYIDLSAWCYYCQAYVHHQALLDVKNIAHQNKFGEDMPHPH
The data set can be described thus: Inhibition of recombinant human HDAC6 using Boc-Lys (Ac)-AMC as substrate after 60 mins by fluorometric analysis.

Calls of active or inactive are those of the source. The calls are words filed in the database; no cut-off is given here.

Chain of Cellular tumor antigen p53 (Homo sapiens) (P04637 whole entry, looked up): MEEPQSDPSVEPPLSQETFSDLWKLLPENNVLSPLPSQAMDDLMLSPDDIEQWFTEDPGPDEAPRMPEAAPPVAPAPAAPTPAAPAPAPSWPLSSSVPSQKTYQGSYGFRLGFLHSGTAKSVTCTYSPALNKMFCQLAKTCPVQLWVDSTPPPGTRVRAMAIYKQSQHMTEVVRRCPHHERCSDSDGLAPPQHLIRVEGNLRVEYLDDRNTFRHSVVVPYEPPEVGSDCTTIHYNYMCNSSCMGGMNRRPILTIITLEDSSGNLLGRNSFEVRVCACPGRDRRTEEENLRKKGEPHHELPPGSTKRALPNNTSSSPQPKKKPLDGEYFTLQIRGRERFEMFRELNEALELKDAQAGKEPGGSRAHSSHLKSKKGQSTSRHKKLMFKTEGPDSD
Chain of Histone deacetylase 1 (Q13547 whole entry): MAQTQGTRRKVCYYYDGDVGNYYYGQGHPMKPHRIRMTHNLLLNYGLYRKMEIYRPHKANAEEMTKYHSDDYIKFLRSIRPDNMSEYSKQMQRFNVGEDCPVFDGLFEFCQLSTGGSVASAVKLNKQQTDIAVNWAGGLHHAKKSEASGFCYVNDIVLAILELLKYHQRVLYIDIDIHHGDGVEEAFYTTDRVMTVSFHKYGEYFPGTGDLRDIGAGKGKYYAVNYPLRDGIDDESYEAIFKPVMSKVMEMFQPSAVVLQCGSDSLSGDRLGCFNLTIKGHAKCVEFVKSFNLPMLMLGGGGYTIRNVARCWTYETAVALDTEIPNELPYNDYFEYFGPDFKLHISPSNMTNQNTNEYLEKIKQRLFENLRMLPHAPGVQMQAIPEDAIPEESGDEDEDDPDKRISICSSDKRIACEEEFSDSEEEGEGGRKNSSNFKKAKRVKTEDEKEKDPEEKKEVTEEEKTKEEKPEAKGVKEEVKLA

Take `COc1ccc(-c2nc(NC(=O)NCCCC(=O)NO)cc3c2[nH]c2ccccc23)cc1`: the outcome (in [1]; in data set [2]; in the data set with HCT-116 [11]) was Active. The survival at 14 day in data set [3] was determined as 100%. The Activity result with Mus musculus [4], in the data set on Mus musculus [6], in the data set with Mus musculus [7], in the data set on Mus musculus [8], in the data set on Mus musculus [9] and with Mus musculus [10] was “Non-toxic” throughout. For the same molecule, the Activity result in data set [12] is “Non-toxic”; with HCT-116 [13] it was 21.6%; in the data set on HCT-116 [14], 73.9%; in [15], “Dose-dependent effect”. Moreover, the LD50 at 336 h in [5] was 472 mg/kg. Further, the IC50 came to 270 nM against Histone deacetylase, 1630 nM with LoVo, 26 nM on Histone deacetylase 1 and 34 nM in data set [16].
